Measured values published in ChEMBL document CHEMBL1156459, “Discovery of a small molecule antagonist of the parathyroid hormone receptor by using an N-terminal parathyroid hormone peptide probe” (Proc Natl Acad Sci U S A, 2007).
Square brackets hold non-standard residues; d marks the D form. Peptide text beside a SMILES is read from it. Nle = CCCC[C@H](N)C(=O)O; Aib = CC(C)(N)C(=O)O

Tests used:
[1] = Effect on c-fos gene expression in rat UMR106 cells after 8 hrs by microarray analysis relative to control; type: functional
Method in brief: (§1)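 Rat UMR106 cells grown to confluency in DMEM/10% FBS, then moved to 0.1% FBS medium 24 h before treatment. Peptides (100 nM) were added to the medium for 2 or 8 h. Microarray profiling covered 8,799 reporters, with changes called at P < 0.01. Values are fold-change versus untreated control.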

[2] = Effect on Pthr1 gene expression in rat UMR106 cells after 2 hrs by microarray analysis relative to control; type: functional; method in brief: as §1
[3] = Stimulation of osteoclast-mediated bone resorption in fetal Sprague-Dawley rat radii/ulnae assessed as [45Ca]release measured on day 5; type: functional; conditions: 120 h
Method in brief: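 Fetal rat radii/ulnae prelabelled with 45Ca in utero, dissected and cultured. 45Ca released into the culture medium measured as the osteoclast-mediated resorption read-out.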

[4] = target: T1, Parathyroid hormone/parathyroid hormone-related peptide receptor (Homo sapiens, UniProt Q03431); assay: Binding affinity to PTH/PTH-related peptide receptor expressed in HKRK-B28 cells; type: cell-based
T1 sequence (Q03431 whole entry): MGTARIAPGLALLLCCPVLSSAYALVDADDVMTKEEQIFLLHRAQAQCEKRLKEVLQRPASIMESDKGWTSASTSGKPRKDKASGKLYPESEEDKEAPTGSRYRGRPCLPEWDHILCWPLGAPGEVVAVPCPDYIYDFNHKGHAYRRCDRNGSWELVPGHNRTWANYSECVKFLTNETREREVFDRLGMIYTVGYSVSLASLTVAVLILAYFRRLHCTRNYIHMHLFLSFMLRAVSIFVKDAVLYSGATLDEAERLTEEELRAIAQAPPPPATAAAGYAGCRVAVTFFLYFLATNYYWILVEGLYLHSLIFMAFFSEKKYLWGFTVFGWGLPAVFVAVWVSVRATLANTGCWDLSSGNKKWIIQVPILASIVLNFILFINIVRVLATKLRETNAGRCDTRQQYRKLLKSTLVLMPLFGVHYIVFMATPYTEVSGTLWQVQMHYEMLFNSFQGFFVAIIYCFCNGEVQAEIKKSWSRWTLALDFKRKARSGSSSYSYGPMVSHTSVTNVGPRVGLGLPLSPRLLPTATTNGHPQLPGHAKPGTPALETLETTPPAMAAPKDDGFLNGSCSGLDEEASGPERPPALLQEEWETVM
Method in brief: (§2)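 Whole HKRK-B28 cells plated at 30,000/well and incubated overnight at 37°C, 5% CO2. Incubated 3 h at room temperature, washed three times, bound radioactivity counted by scintillation.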

[5] = Effect on Pde4b gene expression in rat UMR106 cells after 2 hrs by real time PCR method relative to control; type: functional
Method in brief: (§3)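 Confluent UMR106 cells were serum-starved (0.1% FBS, 24 h) and then given peptide in the medium for 2 h. Transcripts were quantified by TaqMan real-time RT-PCR, with relative expression levels set from a serial-dilution standard. Expression is reported as change versus untreated control.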

[6] = Decrease in collagen synthesis in neonatal CD1 mouse calivaria bone assessed as [3H]proline incorporation; type: functional
[7] = target: T1, Parathyroid hormone/parathyroid hormone-related peptide receptor; assay: Activity at human PTH/PTH-related peptide receptor expressed in HEK293 cells assessed as induction of luciferase activity by CRE-luciferase reporter assay; type: functional, cell-based
[8] = Effect on c-fos gene expression in rat UMR106 cells after 2 hrs by microarray analysis relative to control; type: functional; method in brief: as §1
[9] = Effect on Pde4b gene expression in rat UMR106 cells after 2 hrs by microarray analysis relative to control; type: functional; method in brief: as §1
[10] = Effect on Bmp3 gene expression in rat UMR106 cells after 8 hrs by microarray analysis relative to control; type: functional; method in brief: as §1
[11] = target: T1, Parathyroid hormone/parathyroid hormone-related peptide receptor; assay: Displacement of [125I]DPC-AJ1951 from PTH/PTH-related peptide receptor expressed in HKRK-B28 cells; type: cell-based; method in brief: as §2
[12] = Stability in rat plasma assessed as half life; type: ADME, cell-free
Method in brief: (§4)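 Peptide incubated at 37°C in rat plasma or rat whole blood; half-life determined.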

[13] = Effect on Ptpn16 gene expression in rat UMR106 cells after 8 hrs by microarray analysis relative to control; type: functional; method in brief: as §1
[14] = Effect on Crem gene expression in rat UMR106 cells after 2 hrs by real time PCR method relative to control; type: functional; method in brief: as §3
[15] = target: T1, Parathyroid hormone/parathyroid hormone-related peptide receptor; assay: Activity at human PTH/PTH-related peptide receptor expressed in SAOS2 cells assessed as cAMP formation; type: functional, cell-based, SAOS-2
Method in brief: (§5)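 Nonconfluent cells grown at 37°C in DMEM with 10% FBS, refed 12–24 h before assay. Rinsed with warm PBS, detached with prewarmed EDTA (37°C, 5–10 min), spun at 300 × g for 5 min. Resuspended in HBSS/5 mM Hepes/0.1% BSA/0.5 mM IBMX, pH 7.4. cAMP read by AlphaScreen.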

[16] = Effect on Ptpn16 gene expression in rat UMR106 cells after 2 hrs by microarray analysis relative to control; type: functional; method in brief: as §1
[17] = Stability in rat whole blood assessed as half life; type: ADME, tissue-based; method in brief: as §4
[18] = Effect on c-fos gene expression in rat UMR106 cells after 2 hrs by real time PCR method relative to control; type: functional; method in brief: as §3
[19] = target: T1, Parathyroid hormone/parathyroid hormone-related peptide receptor; assay: Displacement of [125I]DPC-AJ1951 from PTH/PTH-related peptide receptor expressed in HKRK-B28 cells in presence of SW106; type: cell-based; method in brief: as §2
[20] = Effect on Pthr1 gene expression in rat UMR106 cells after 2 hrs by real time PCR method relative to control; type: functional; method in brief: as §3
[21] = target: T1, Parathyroid hormone/parathyroid hormone-related peptide receptor; assay: Activity at human PTH/PTH-related peptide receptor expressed in HEK293 cells assessed as induction of intracellular calcium mobilization; type: functional, cell-based
[22] = Stimulation of cell proliferation in neonatal CD1 mouse calivaria assessed as increase in [3H]thymidine incorporation; type: functional
[23] = Effect on IL18 gene expression in rat UMR106 cells after 8 hrs by microarray analysis relative to control; type: functional; method in brief: as §1
[24] = Effect on Crem gene expression in rat UMR106 cells after 2 hrs by microarray analysis relative to control; type: functional; method in brief: as §1
[25] = Effect on Bmp3 gene expression in rat UMR106 cells after 2 hrs by real time PCR method relative to control; type: functional; method in brief: as §3
[26] = Effect on Pthr1 gene expression in rat UMR106 cells after 8 hrs by microarray analysis relative to control; type: functional; method in brief: as §1
[27] = Effect on Ptpn16 gene expression in rat UMR106 cells after 2 hrs by real time PCR method relative to control; type: functional; method in brief: as §3
Rattus norvegicus = assay: Increase in cAMP level in ovariectomized rat plasma after 30 mins at 1 mg/kg, sc relative to control; type: functional; conditions: route subcutaneous
[28] = Effect on IL18 gene expression in rat UMR106 cells after 2 hrs by real time PCR method relative to control; type: functional; method in brief: as §3
[29] = Increase in trabecular bone mineral density in ovariectomized rat at 0.2 mg/kg, sc; type: functional, Trabecula; conditions: route subcutaneous
[30] = target: T2, Parathyroid hormone/parathyroid hormone-related peptide receptor (Rattus norvegicus, UniProt P25961); assay: Activity at rat PTH/PTH-related peptide receptor expressed in rat UMR106 cells assessed as cAMP formation; type: functional, cell-based; method in brief: as §5
T2 sequence (P25961 whole entry): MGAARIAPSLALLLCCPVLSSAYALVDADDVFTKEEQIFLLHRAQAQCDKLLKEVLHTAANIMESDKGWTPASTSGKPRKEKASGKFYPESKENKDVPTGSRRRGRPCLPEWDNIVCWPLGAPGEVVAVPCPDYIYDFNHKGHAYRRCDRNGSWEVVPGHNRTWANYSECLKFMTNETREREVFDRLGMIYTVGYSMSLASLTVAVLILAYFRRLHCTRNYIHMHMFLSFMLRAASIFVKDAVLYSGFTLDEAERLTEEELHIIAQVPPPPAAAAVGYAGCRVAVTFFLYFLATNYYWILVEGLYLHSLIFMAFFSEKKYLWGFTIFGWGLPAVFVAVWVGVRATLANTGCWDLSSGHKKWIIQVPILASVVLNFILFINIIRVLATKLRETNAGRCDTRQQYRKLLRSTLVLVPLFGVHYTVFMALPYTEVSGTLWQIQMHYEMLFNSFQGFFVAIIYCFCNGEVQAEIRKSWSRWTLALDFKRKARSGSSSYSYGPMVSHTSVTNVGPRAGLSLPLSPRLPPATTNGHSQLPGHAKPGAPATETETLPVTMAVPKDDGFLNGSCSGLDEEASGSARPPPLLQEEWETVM

[31] = Effect on Pde4b gene expression in rat UMR106 cells after 8 hrs by microarray analysis relative to control; type: functional; method in brief: as §1

Compound: CCCC[C@H](NC(=O)[C@H](CC(C)C)NC(=O)[C@H](CCC(N)=O)NC(=O)[C@@H](NC(=O)[C@H](CCC(=O)O)NC(=O)C(C)(C)NC(=O)[C@@H](NC(=O)C(C)(C)N)C(C)C)[C@@H](C)CC)C(=O)N[C@@H](Cc1cnc[nH]1)C(=O)N[C@@H](CCC(N)=O)C(=O)N[C@@H](CCCNC(=N)N)C(=O)N[C@@H](C)C(=O)N[C@@H](CCCCN)C(=O)N[C@@H](Cc1ccc(O)cc1)C(N)=O (H-[Aib]V[Aib]EIQL[Nle]HQRAKY-NH2)
- fold change (FC) [1]: 11
- fold change (FC) [2]: -2
- EC50 [3]: 30 nM
- Kd [4]: 21.6 nM
- fold change (FC) [5]: 4
- EC50 [6]: 0.2 nM
- EC50 [7]: 0.15 nM
- fold change (FC) [8]: 48
- fold change (FC) [9]: 11
- fold change (FC) [10]: 4
- IC50 [11]: 6.87 nM
- half-life [12]: 20 min
- fold change (FC) [13]: 6
- fold change (FC) [14]: 5
- EC50 [15]: 2.2 nM
- fold change (FC) [16]: 9
- half-life [17]: 15 min
- fold change (FC) [18]: 66
- IC50 [19]: 55.4 nM
- fold change (FC) [20]: -2
- EC50 [21]: 26 nM
- EC50 [22]: 6 nM
- fold change (FC) [23]: 18
- fold change (FC) [24]: 13
- fold change (FC) [25]: 14
- fold change (FC) [26]: 3
- fold change (FC) [27]: 15
- Activity (Rattus norvegicus): 150%
- fold change (FC) [28]: 6
- Activity [29]: 21%
- EC50 [30]: 1.1 nM
- fold change (FC) [31]: 9
